# Measurements taken from ChEMBL document CHEMBL1828575, “Design, synthesis and antiproliferative activities of biarylolefins based on polyhydroxylated and carbohydrate scaffolds” (Eur J Med Chem, 2011).
# What was measured:
# Type in all cases: functional
# UACC-257 = assay: Antitumor activity against human UACC257 cells after 48 hrs by SRB assay; conditions: UACC-257, 48 h
# Procedure, shortened: (§1)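 NCI60 panel cells grown in RPMI 1640 with 5% FBS and 2 mM L-glutamine, plated at 5000–40,000 cells/well and preincubated 24 h at 37 °C, 5% CO₂. Compound was added from DMSO at five concentrations, 10-fold or 1/2 log dilutions, then incubated 48 h.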
# SK-OV-3 = assay: Cytotoxicity against human SKOV3 cells assessed as cellular growth at 10 uM after 48 hrs by SRB assay
# Procedure, shortened: (§2)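 NCI-60 panel lines grown in RPMI 1640 with 5% FBS and 2 mM L-glutamine. Plated at 5000–40,000 cells/well and preincubated 24 h at 37 °C, 5% CO₂, with time-zero plates fixed in TCA. Compounds, dissolved in DMSO and diluted in medium, were applied for 48 h. Cells were TCA-fixed (10% final for adherent, 16% for suspension) and stained with 0.4% SRB in 1% acetic acid. Dye was solubilised in 10 mM Tris base and read at 515 nm; growth was expressed as a percentage of untreated control.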
# NCI-H23 = assay: Antitumor activity against human NCI-H23 cells after 48 hrs by SRB assay; conditions: NCI-H23, 48 h
# Procedure, shortened: (§3)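 NCI60 panel in RPMI 1640 with 5% FBS and 2 mM L-glutamine. Cells were plated at 5000–40,000/well by doubling time, held 24 h, then time-zero plates were TCA-fixed. Five concentrations (10-fold or half-log dilutions of DMSO stocks) were applied for 48 h at 37 °C, 5% CO2. Cells were fixed with cold TCA (10% final adherent, 16% suspension) and stained with 0.4% SRB. Bound dye was dissolved in 10 mM Tris and read at 515 nm. GI50, TGI and LC50 were calculated per line.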
# HT-29 = assay: Cytotoxicity against human HT-29 cells assessed as cellular growth at 10 uM after 48 hrs by SRB assay
# Procedure, shortened: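 NCI60 single-dose screen of cells in RPMI 1640 with 5% FBS and 2 mM L-glutamine, preincubated 24 h at 37 °C, 5% CO₂. Cells were then exposed 48 h to compound added from DMSO stock. TCA-fixed, stained with 0.4% SRB in 1% acetic acid, dye solubilised in 10 mM Tris base and read at 515 nm. Growth is given as percent of untreated control.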
# [1] = Cytotoxicity against human NCI60 cells assessed as cellular growth at 10 uM after 48 hrs by SRB assay relative to untreated control; procedure, shortened: as §2
# U-251 = assay: Antitumor activity against human U251 cells after 48 hrs by SRB assay; conditions: U-251, 48 h; procedure, shortened: as §1
# SF-295 = assay: Antitumor activity against human SF295 cells after 48 hrs by SRB assay; conditions: SF-295, 48 h; procedure, shortened: as §3
# K562 = assay: Antitumor activity against human K562 cells after 48 hrs by SRB assay; conditions: K562, 48 h; procedure, shortened: as §3
# SK-MEL-28 = assay: Antitumor activity against human SK-MEL-28 cells after 48 hrs by SRB assay; conditions: SK-MEL-28, 48 h; procedure, shortened: as §1
# OVCAR-4 = assay: Antitumor activity against human OVCAR4 cells after 48 hrs by SRB assay; conditions: OVCAR-4, 48 h; procedure, shortened: as §3
# SF-268 = assay: Antitumor activity against human SF268 cells after 48 hrs by SRB assay; conditions: SF-268, 48 h; procedure, shortened: as §3
# PC-3 = assay: Cytotoxicity against human PC3 cells assessed as cellular growth at 10 uM after 48 hrs by SRB assay; procedure, shortened: as §2
# A498 = assay: Antitumor activity against human A498 cells after 48 hrs by SRB assay; conditions: A498, 48 h; procedure, shortened: as §3
# SNB-19 [2] = assay: Cytotoxicity against human SNB19 cells assessed as cellular growth at 10 uM after 48 hrs by SRB assay; procedure, shortened: as §2
# SNB-19 [3] = assay: Antitumor activity against human SNB19 cells after 48 hrs by SRB assay; conditions: SNB-19, 48 h; procedure, shortened: as §1
# MDA-MB-435 = assay: Cytotoxicity against human MDA-MB-435 cells assessed as cellular growth at 10 uM after 48 hrs by SRB assay; procedure, shortened: as §2
# LOX IMVI = assay: Antitumor activity against human LOXIMVI cells after 48 hrs by SRB assay; procedure, shortened: as §3
# NCI-H522 = assay: Antitumor activity against human NCI-H522 cells after 48 hrs by SRB assay; conditions: NCI-H522, 48 h; procedure, shortened: as §3
# NCI/ADR-RES = assay: Antitumor activity against human NCI/ADR-RES cells after 48 hrs by SRB assay; procedure, shortened: as §3
# OVCAR-5 = assay: Antitumor activity against human OVCAR5 cells after 48 hrs by SRB assay; conditions: OVCAR-5, 48 h; procedure, shortened: as §3
# SF-539 = assay: Cytotoxicity against human SF539 cells assessed as cellular growth at 10 uM after 48 hrs by SRB assay; procedure, shortened: as §2
# [4] = read-out: LC50 (the source's name)
# [5] = read-out: pLC50 (the source's name) (converted)
smiles,measurement,setting,value
COc1ccc(/C(=C2/O[C@@H]([C@H]3COC(C)(C)O3)[C@H]3OC(C)(C)O[C@@H]23)c2cc(OC)c(OC)c(OC)c2)cc1O,GI50,UACC-257; read-out: GI50,> 1 µM
same,CC50,UACC-257; [4],> 100 µM
same,TGI,UACC-257; read-out: TGI,> 100 µM
same,GI50,UACC-257; read-out: pGI50 (converted),100 µM
same,CC50,UACC-257; [5],> 100 µM
same,TGI,UACC-257; read-out: pTGI (converted),> 100 µM
same,Activity,SK-OV-3,36.02%
same,GI50,NCI-H23; read-out: GI50,7.98 µM
same,CC50,NCI-H23; [4],> 100 µM
same,TGI,NCI-H23; read-out: TGI,46 µM
same,GI50,NCI-H23; read-out: pGI50 (converted),7.94 µM
same,CC50,NCI-H23; [5],> 100 µM
same,TGI,NCI-H23; read-out: pTGI (converted),45.7 µM
same,Activity,HT-29,107.45%
same,Activity,[1],57%
same,GI50,U-251,3.84 µM
same,TGI,U-251,48.2 µM
same,CC50,U-251; [4],> 100 µM
same,GI50,SF-295; read-out: GI50,7 µM
same,CC50,SF-295; [4],> 100 µM
same,TGI,SF-295; read-out: TGI,37.3 µM
same,GI50,SF-295; read-out: pGI50 (converted),6.92 µM
same,CC50,SF-295; [5],> 100 µM
same,TGI,SF-295; read-out: pTGI (converted),23.4 µM
same,GI50,K562; read-out: GI50,3.22 µM
same,CC50,K562; [4],> 100 µM
same,TGI,K562; read-out: TGI,> 100 µM
same,GI50,K562; read-out: pGI50 (converted),3.24 µM
same,CC50,K562; [5],> 100 µM
same,TGI,K562; read-out: pTGI,> 100 µM
same,LC50 (50% lethal concentration),SK-MEL-28,> 100 µM
same,GI50,SK-MEL-28; read-out: GI50,5.45 µM
same,TGI,SK-MEL-28; read-out: TGI,> 100 µM
same,GI50,SK-MEL-28; read-out: pGI50 (converted),5.5 µM
same,CC50,SK-MEL-28; [5],> 100 µM
same,TGI,SK-MEL-28; read-out: pTGI,> 100 µM
same,CC50,OVCAR-4; [4],> 100 µM
same,GI50,OVCAR-4; read-out: pGI50 (converted),9.12 µM
same,CC50,OVCAR-4; [5],> 100 µM
same,TGI,OVCAR-4; read-out: pTGI (converted),> 100 µM
same,LC50 (concentration killing 50% of cells relative to time zero),SF-268,> 100 µM
same,GI50,SF-268; read-out: GI50,6.95 µM
same,TGI,SF-268; read-out: TGI,31.4 µM
same,GI50,SF-268; read-out: pGI50 (converted),6.92 µM
same,CC50,SF-268; [5],> 100 µM
same,TGI,SF-268; read-out: pTGI (converted),31.6 µM
same,Activity,PC-3,30.63%
same,GI50,A498; read-out: GI50,3.57 µM
same,CC50,A498; [4],> 100 µM
same,TGI,A498; read-out: TGI,> 100 µM
same,GI50,A498; read-out: pGI50 (converted),35.5 µM
same,CC50,A498; [5],> 100 µM
same,TGI,A498; read-out: pTGI (converted),> 100 µM
same,Activity,SNB-19 [2],47.41%
same,GI50,SNB-19 [3],4.28 µM
same,TGI,SNB-19 [3],> 100 µM
same,CC50,SNB-19 [3]; [4],> 100 µM
same,Activity,MDA-MB-435,44.7%
same,GI50,LOX IMVI,5.18 µM
same,TGI,LOX IMVI,> 100 µM
same,CC50,LOX IMVI; [4],> 100 µM
same,GI50,NCI-H522,2.73 µM
same,TGI,NCI-H522,9.08 µM
same,CC50,NCI-H522; [4],> 100 µM
same,GI50,NCI/ADR-RES,2.52 µM
same,LC50,NCI/ADR-RES,> 100 µM
same,TGI,NCI/ADR-RES,6.91 µM
same,GI50,OVCAR-5; read-out: GI50,> 1 µM
same,CC50,OVCAR-5; [4],> 100 µM
same,TGI,OVCAR-5; read-out: TGI,> 100 µM
same,GI50,OVCAR-5; read-out: pGI50 (converted),100 µM
same,CC50,OVCAR-5; [5],> 100 µM
same,TGI,OVCAR-5; read-out: pTGI (converted),> 100 µM
same,Activity,SF-539,9.85%
